According to ChEMBL document CHEMBL1127799, “Derivatives of a novel cyclopeptolide. 1. Synthesis, antifungal activity, and structure-activity relationships” (1994):
In brackets after ≈: the same amount, converted by molar mass.

What was measured:
Assay type in all cases: functional
Rattus norvegicus [1] = species on record: Rattus norvegicus; assay: Tested for efficacy of compound in experimental vaginal candidosis (rat) after oral treatment at dosage of 2x 300 mg kg e-1
Procedure, shortened: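 Hormonally conditioned female Wistar rats (~150 g), 10 per group, given intravaginal C. albicans no. 124, 3.5×10^4 CFU in 50 μL Sabouraud's glucose broth. Oral dosing twice, 2 h before and 18 h after infection. Vaginal swabs plated on Sabouraud's glucose agar with streptomycin (0.1 mg/mL), 48 h at 37 °C. Cured when C. albicans not reisolated.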

[2] = system: Meyerozyma guilliermondii; assay: Tested for minimum inhibitory concentration against Candida guilliermondii 80 (C.g) at pH of 4.5.
Procedure, shortened: (§1)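 Broth microdilution in malt extract broth, initial pH 4.5 or 6.5, with 1×10^3 CFU per 0.2 mL well of thawed stored cultures. Compound stocks were made in 5% DMSO/0.2% Tween 80 and diluted to final 0.05–100 μg/mL. Plates were incubated 48 h at 30 °C and read macroscopically. MIC was the lowest concentration with no detectable growth. Vehicle-only wells served as controls.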

Candida albicans [3] = assay: Tested for minimum subinhibitory concentration against Candida albicans 90 (Candida albicans) at pH 4.5.
Procedure, shortened: (§2)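 Malt extract broth microdilution at initial pH 4.5, 1×10^3 CFU/0.2 mL well, final compound 0.05–100 μg/mL diluted from DMSO/Tween 80 stocks. Incubation was 48 h at 30 °C with macroscopic reading. MSIC was the lowest concentration causing visible growth inhibition in at least two of three triplicates.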

Candida tropicalis [4] = assay: Tested for minimum subinhibitory concentration against Candida tropicalis 43 (C.t) at pH 6.5.
Procedure, shortened: (§3)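 Malt extract broth microdilution, initial pH 6.5, inoculum 1×10^3 CFU per 0.2 mL well. Compound diluted from 0.08% stock (5% DMSO/0.2% Tween 80) to final 0.05–100 μg/mL. Macroscopic reading after 48 h, 30 °C. MSIC = lowest concentration giving visible growth inhibition in at least two of three triplicates. Vehicle-only negative controls.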

Mus musculus [5] = assay: Tested for efficacy of compound in experimental systemic candidosis (mouse) after intraperitoneal treatment at dosage of 8 *50 mg kg e-1
Procedure, shortened: (§4)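 Mice (female NMRI, 18–20 g; 10 per group) infected by tail-vein injection of 10⁶ CFU C. albicans no. 124. Compound was given intraperitoneally twice daily on 4 consecutive days, starting 2 h before inoculation. Efficacy was scored as survival rate up to day 9 after infection.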

Candida albicans [6] = assay: Tested for minimum inhibitory concentration against Candida albicans 4 (Candida albicans) at pH 4.5.; procedure, shortened: as §1
Mus musculus [7] = species on record: Mus musculus; assay: Tested for efficacy of compound in experimental systemic candidosis (mouse) after oral treatment at dosage of 8 *200 mg kg e-1
Procedure, shortened: (§5)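 Systemic candidiasis: female NMRI mice (18–20 g), 10 per group, infected by intravenous injection of 10⁶ CFU C. albicans no. 124 via lateral tail vein. Oral dosing twice daily on 4 consecutive days, starting 2 h before inoculation. Efficacy taken as survival rate up to day 9 after infection.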

Candida albicans [8] = assay: Tested for minimum subinhibitory concentration against Candida albicans 26 (Candida albicans) at pH 4.5.; procedure, shortened: as §2
Rattus norvegicus [9] = assay: Tested for efficacy of compound in experimental vaginal candidosis (rat) after intraperitoneal treatment at dosage of 2x 50 mg kg e-1
Procedure, shortened: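 Female Wistar rats (~150 g; 10 per group) were hormonally conditioned and infected intravaginally with 3.5×10^4 CFU C. albicans no. 124 in 50 μL broth. Intraperitoneal dosing was given twice, 2 h before and 18 h after infection. Swabs taken one day after the last dose were plated on streptomycin Sabouraud agar (48 h, 37 °C). Cure meant failed reisolation.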

Candida albicans [10] = assay: Tested for minimum subinhibitory concentration against Candida albicans 124 (Candida albicans) at pH 6.5.; procedure, shortened: as §3
[11] = system: Meyerozyma guilliermondii; assay: Tested for minimum inhibitory concentration against Candida guilliermondii 80 (C.g) at pH of 6.5.; procedure, shortened: as §1
[12] = system: Meyerozyma guilliermondii; assay: Tested for minimum inhibitory concentration against Candida guilliermondii 80 (C.g) at pH 4.5.; procedure, shortened: as §1
Candida albicans [13] = assay: Tested for minimum inhibitory concentration against Candida albicans 4 (Candida albicans) at pH 6.5.
Procedure, shortened: (§6)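 Broth microdilution in malt extract broth, initial pH 6.5, 1×10^3 CFU per 0.2 mL well, from liquid-nitrogen-stored Sabouraud cultures. Compound from 0.08% stock in 5% DMSO/0.2% Tween 80, final 0.05–100 μg/mL. Visual reading after 48 h at 30 °C. MIC = lowest concentration with no detectable growth. Vehicle-only negative controls.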

Candida albicans [14] = assay: Tested for minimum inhibitory concentration against Candida albicans 26 (Candida albicans) at pH 6.5.; procedure, shortened: as §6
Candida albicans [15] = assay: Tested for minimum subinhibitory concentration against Candida albicans 3 (Candida albicans) at pH 4.5.; procedure, shortened: as §2
Candida tropicalis [16] = assay: Tested for minimum inhibitory concentration against Candida tropicalis 43 (C.t) at pH of 6.5.; procedure, shortened: as §1
Candida albicans [17] = assay: Tested for minimum subinhibitory concentration against Candida albicans 26 (Candida albicans) at pH 6.5.; procedure, shortened: as §3
Candida albicans [18] = assay: Tested for minimum inhibitory concentration against Candida albicans 90 (Candida albicans) at pH 4.5.; procedure, shortened: as §1
Mus musculus [19] = species on record: Mus musculus; assay: Tested for efficacy of compound in experimental systemic candidosis (mouse) after oral treatment at dosage of 8 *100 mg kg e-1; procedure, shortened: as §5
Candida albicans [20] = assay: Tested for minimum subinhibitory concentration against Candida albicans 4 (Candida albicans) at pH 6.5.; procedure, shortened: as §3
Candida albicans [21] = assay: Tested for minimum inhibitory concentration against Candida albicans 90 (Candida albicans) at pH 6.5.; procedure, shortened: as §6
Rattus norvegicus [22] = species on record: Rattus norvegicus; assay: Tested for efficacy of compound in experimental vaginal candidosis (rat) after tropical treatment at dosage of 9x 1% drug concentration
Procedure, shortened: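 Hormonally conditioned female Wistar rats (~150 g; 10 per group) were infected intravaginally with 3.5×10^4 CFU C. albicans no. 124. Intravaginal gel (0.2 mL) started 2 h post-inoculation and was applied twice daily for 4 days, giving nine applications. Vaginal swabs taken one day after the last treatment were cultured on streptomycin Sabouraud agar at 37 °C for 48 h. Cure meant no reisolation.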

Candida albicans [23] = assay: Tested for minimum subinhibitory concentration against Candida albicans 9 (Candida albicans) at pH 4.5.; procedure, shortened: as §2
Mus musculus [24] = assay: Tested for efficacy of compound in experimental systemic candidosis (mouse) after intraperitoneal treatment at dosage of 8 *25 mg kg e-1; procedure, shortened: as §4
Pichia kudriavzevii = assay: Tested for minimum inhibitory concentration against Candida krusei 132 (C.k) at pH 4.5.; procedure, shortened: as §1
Candida albicans [25] = assay: Tested for minimum inhibitory concentration against Candida albicans 88 (Candida albicans) at pH 4.5.; procedure, shortened: as §1
Candida tropicalis [26] = assay: Tested for minimum subinhibitory concentration against Candida tropicalis 43 (C.t) at pH 4.5.; procedure, shortened: as §2
Candida tropicalis [27] = assay: Tested for minimum inhibitory concentration against Candida tropicalis 43 (C.t) at pH of 4.5.; procedure, shortened: as §1
Candida albicans [28] = assay: Tested for minimum subinhibitory concentration against Candida albicans 9 (Candida albicans) at pH 6.5.; procedure, shortened: as §3
Candida albicans [29] = assay: Tested for minimum subinhibitory concentration against Candida albicans 3 (Candida albicans) at pH 6.5.; procedure, shortened: as §3
Candida albicans [30] = assay: Tested for minimum inhibitory concentration against Candida albicans 124 (Candida albicans) at pH 6.5.; procedure, shortened: as §6
Candida albicans [31] = assay: Tested for minimum inhibitory concentration against Candida albicans 88 (Candida albicans) at pH 6.5.; procedure, shortened: as §6
Candida albicans [32] = assay: Tested for minimum inhibitory concentration against Candida albicans 3 (Candida albicans) at pH 4.5.; procedure, shortened: as §1

Compound `CC[C@@H](C)[C@H]1C(=O)NCC(=O)N(C)[C@@H](C(C)C)C(=O)N[C@@H](Cc2ccc(OC)cc2)C(=O)O[C@H](C)C(=O)N2CCCC[C@H]2C(=O)N(C)[C@@H](C(C)C)C(=O)N[C@@H](C(C)C)C(=O)N(C)[C@@H](CC(=O)O)C(=O)N(C)[C@@H]([C@@H](C)CC)C(=O)N1C` has an Efficacy (Rattus norvegicus [1]) of 56%, an MIC [2] of 6.25 µg/mL (≈ 5.55 µM) and an MSIC (Candida albicans [3]) of 0.78 µg/mL. It also gave an MSIC (Candida tropicalis [4]) of 6.25 µg/mL, an Efficacy (Mus musculus [5]) of 20% and an MIC (Candida albicans [6]) of 6.25 µg/mL (≈ 5.55 µM). The Efficacy (Mus musculus [7]) was 90%, the MSIC (Candida albicans [8]) was 0.78 µg/mL and the Efficacy (Rattus norvegicus [9]) was 0%. For the same compound, the MSIC (Candida albicans [10]) was 3.12 µg/mL, the MIC [11] was > 100 µg/mL and the MIC [12] was 6.25 µg/mL (≈ 5.55 µM). For the same compound, the MIC (Candida albicans [13]) was 100 µg/mL (≈ 88.8 µM), the MIC (Candida albicans [14]) was > 100 µg/mL and the MSIC (Candida albicans [15]) was 0.78 µg/mL. It also gave an MIC (Candida tropicalis [16]) of 100 µg/mL (≈ 88.8 µM), an MSIC (Candida albicans [17]) of 6.25 µg/mL and an MIC (Candida albicans [18]) of 3.12 µg/mL (≈ 2.77 µM). For the same compound, the Efficacy (Mus musculus [19]) was 40%, the MSIC (Candida albicans [20]) was 12.5 µg/mL and the MIC (Candida albicans [21]) was 100 µg/mL (≈ 88.8 µM). The Efficacy (Rattus norvegicus [22]) was 100%, the MSIC (Candida albicans [23]) was 0.78 µg/mL and the Efficacy (Mus musculus [24]) was 20%. For the same compound, the MIC (Pichia kudriavzevii) was > 100 µg/mL, the MIC (Candida albicans [25]) was 12.5 µg/mL (≈ 11.1 µM) and the MSIC (Candida tropicalis [26]) was 0.8 µg/mL. It also gave an MIC (Candida tropicalis [27]) of 1.56 µg/mL (≈ 1.38 µM), an MSIC (Candida albicans [28]) of 12.5 µg/mL and an MSIC (Candida albicans [29]) of 6.25 µg/mL. It also gave an MIC (Candida albicans [30]) of 50 µg/mL (≈ 44.4 µM), an MIC (Candida albicans [31]) of 100 µg/mL (≈ 88.8 µM) and an MIC (Candida albicans [32]) of 6.25 µg/mL (≈ 5.55 µM).
